Reference: ChEMBL document CHEMBL4382236, “Synthesis and biological evaluation of thielocin B1 analogues as protein-protein interaction inhibitors of PAC3 homodimer” (Bioorg Med Chem, 2018)

Assays:
[1] = target: T1, Proteasome assembly chaperone 3 (Homo sapiens) (UniProt Q9BT73); assay: (§1) Inhibition of N-terminal mKG-labeled PAC3/C-terminal mKG-labeled PAC3 homodimer (unknown origin) protein-protein interaction at 10 uM preincubated for 1 hr with protein followed by another protein addition and measured after 17 hrs by fluorescence based protein-fragment complementation assay relative to control
T1 sequence (whole entry): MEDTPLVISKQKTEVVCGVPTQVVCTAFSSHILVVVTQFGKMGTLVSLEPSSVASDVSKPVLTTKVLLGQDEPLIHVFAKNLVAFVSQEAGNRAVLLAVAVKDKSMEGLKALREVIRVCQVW
In short: (§2)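 In vitro protein-fragment complementation assay. Compounds were added as DMSO solutions at 10, 1 or 0.1 μM. The decrease in fluorescence intensity was converted to percent inhibition.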

[2] = target: T1, Proteasome assembly chaperone 3 (Homo sapiens); assay: as §1, with “1” for “10”; in short: as §2
[3] = target: T1, Proteasome assembly chaperone 3 (Homo sapiens); assay: as §1, with “0.1” for “10”; in short: as §2
[4] = target: T2, PAC1-PAC2 complex (Homo sapiens) (UniProt O95456+Q969U7); assay: as §1, with “PAC1/C-terminal” for “PAC3/C-terminal”, “PAC2” for “PAC3 homodimer”; assay type: protein-complex assay; in short: as §2
[5] = target: T2, PAC1-PAC2 complex (Homo sapiens); assay: as §1, with “PAC1/C-terminal” for “PAC3/C-terminal”, “PAC2” for “PAC3 homodimer”, “1” for “10”; assay type: protein-complex assay; in short: as §2
[6] = target: T2, PAC1-PAC2 complex (Homo sapiens); assay: as §1, with “PAC1/C-terminal” for “PAC3/C-terminal”, “PAC2” for “PAC3 homodimer”, “0.1” for “10”; assay type: protein-complex assay; in short: as §2
[7] = target: T3, Proteasome assembly chaperone 3 (Homo sapiens, UniProt Q9BT73); assay: Inhibition of PAC3 homodimer (unknown origin) protein-protein interaction
T3 sequence (Q9BT73 whole entry): T1 sequence (whole entry)

PAC1-PAC2 complex = target: T4, PAC1-PAC2 complex (Homo sapiens, UniProt O95456+Q969U7); assay: Inhibition of PAC1/PAC2 heterodimer (unknown origin) protein-protein interaction; assay type: protein-complex assay
T4 sequence (O95456 whole entry): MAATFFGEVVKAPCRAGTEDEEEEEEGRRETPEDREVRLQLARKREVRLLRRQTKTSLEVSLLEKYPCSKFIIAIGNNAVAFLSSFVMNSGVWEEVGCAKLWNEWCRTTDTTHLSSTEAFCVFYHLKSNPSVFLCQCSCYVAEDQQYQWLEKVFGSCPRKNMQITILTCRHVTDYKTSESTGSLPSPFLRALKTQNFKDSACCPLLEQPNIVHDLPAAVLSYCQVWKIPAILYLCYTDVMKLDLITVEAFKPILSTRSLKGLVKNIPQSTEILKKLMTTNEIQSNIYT
T4 sequence (Q969U7 whole entry): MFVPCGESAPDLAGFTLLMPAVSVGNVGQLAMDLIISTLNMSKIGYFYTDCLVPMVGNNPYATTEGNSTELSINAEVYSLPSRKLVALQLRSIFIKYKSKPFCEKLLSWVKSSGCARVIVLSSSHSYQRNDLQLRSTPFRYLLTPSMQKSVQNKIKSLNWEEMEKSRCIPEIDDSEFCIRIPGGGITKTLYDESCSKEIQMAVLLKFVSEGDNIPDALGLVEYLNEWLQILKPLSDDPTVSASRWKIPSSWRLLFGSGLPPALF

| inhibition [1] [%] | inhibition [2] [%] | inhibition [3] [%] | inhibition [4] [%] | inhibition [5] [%] | inhibition [6] [%] | IC50 [7] [µM] | IC50 (PAC1-PAC2 complex) [µM] | Compound |
| --- | --- | --- | --- | --- | --- | --- | --- | --- |
| 99 | 37 | 7 | 98 | 35 | 9 |  |  | COc1c(C)c(OC(=O)c2ccc(Oc3cccc(C(=O)Oc4c(C)c(C)c(C(=O)Oc5c(C)c(C)c(C(=O)O)c(OC)c5C)c(OC)c4C)c3)cc2)c(C)c(C)c1C(=O)O |
| 98 | 40 | 4 | 91 | 37 | 15 |  |  | COc1c(C)c(OC(=O)c2ccc(Oc3cccc(C(=O)Oc4c(C)c(C)c(C(=O)Oc5c(C)c(C)c(C(=O)O)c(OC)c5C)c(OC)c4C)c3C)cc2)c(C)c(C)c1C(=O)O |
| 85 | 49 | 29 | 38 | 2 | 9 |  |  | COc1c(C)c(OC(=O)c2c(C)c(C)c(OC(=O)c3c(C)c(C(=O)Oc4c(C)c(C)c(C(=O)Oc5c(C)c(C)c(C(=O)O)c(OC)c5C)c(OC)c4C)c(OC)c(C)c3OC)c(C)c2OC)c(C)c(C)c1C(=O)O |
|  | 94 | 85 |  | 9 | 9 | 0.02 | > 250 | COc1c(C)c(OC(=O)c2c(C)c(C)c(OC(=O)c3c(C)c(Oc4c(C)c(C)c(C(=O)Oc5c(C)c(C)c(C(=O)O)c(OC)c5C)c(OC)c4C)c(O)c(C)c3O)c(C)c2OC)c(C)c(C)c1C(=O)O |
| 99 | 34 | 19 | 89 | 31 | 1 |  |  | COc1c(C)c(OC(=O)c2ccc(Oc3cccc(C(=O)Oc4c(C)c(C)c(C(=O)Oc5c(C)c(C)c(C(=O)O)c(OC)c5C)c(OC)c4C)c3C)c(C)c2)c(C)c(C)c1C(=O)O |
| 0 | 0 | 0 | 6 | 0 | 3 |  |  | COCOC(=O)c1c(C)c(C)c(OC(=O)c2c(C)c(C)c(OCc3cccc(COc4c(C)c(C)c(C(=O)Oc5c(C)c(C)c(C(=O)OCOC)c(OC)c5C)c(OC)c4C)c3Br)c(C)c2OC)c(C)c1OC |
| 41 | 5 | 2 | 49 | 17 | 15 |  |  | COc1c(C)c(OC(=O)c2c(C)c(C)c(OC[C@@H]3OC(=O)O[C@H]3COc3c(C)c(C)c(C(=O)Oc4c(C)c(C)c(C(=O)O)c(OC)c4C)c(OC)c3C)c(C)c2OC)c(C)c(C)c1C(=O)O |
| 88 | 43 | 18 | 40 | 5 | 9 |  |  | COc1c(C)c(OC(=O)c2c(C)c(C)c(OCc3cccc(COc4c(C)c(C)c(C(=O)Oc5c(C)c(C)c(C(=O)O)c(OC)c5C)c(OC)c4C)n3)c(C)c2OC)c(C)c(C)c1C(=O)O |
| 21 | 9 | 11 | 11 | 0 | 3 |  |  | COc1c(C)c(O)c(C)c(C)c1C(=O)Oc1c(C)c(C)c(C(=O)O)c(OC)c1C |
|  |  |  |  |  |  | > 250 |  | COc1c(C)c(OC(=O)c2c(C)c(C)c(OC(=O)c3c(C)cc(O)c(Cc4c(C)c(C(=O)Oc5c(C)c(C)c(C(=O)Oc6c(C)c(C)c(C(=O)O)c(OC)c6C)c(OC)c5C)c(O)c(C)c4O)c3O)c(C)c2OC)c(C)c(C)c1C(=O)O |
| 34 | 9 | 0 | 28 | 16 | 5 |  |  | COc1c(C)c(OC(=O)c2c(C)c(C)c(OC(=O)CCC(=O)Oc3c(C)c(C)c(C(=O)Oc4c(C)c(C)c(C(=O)O)c(OC)c4C)c(OC)c3C)c(C)c2OC)c(C)c(C)c1C(=O)O |
| 53 | 17 | 0 | 39 | 17 | 5 |  |  | COc1c(C)c(OC(=O)c2c(C)c(C)c(OC[C@H](O)[C@@H](O)COc3c(C)c(C)c(C(=O)Oc4c(C)c(C)c(C(=O)O)c(OC)c4C)c(OC)c3C)c(C)c2OC)c(C)c(C)c1C(=O)O |
| 2 | 5 | 12 | 1 | 0 | 3 |  |  | COCOC(=O)c1c(C)c(C)c(OC(=O)c2c(C)c(C)c(OC(=O)c3c(C)c(C(=O)Oc4c(C)c(C)c(C(=O)Oc5c(C)c(C)c(C(=O)OCOC)c(OC)c5C)c(OC)c4C)c(OC)c(C)c3OC)c(C)c2OC)c(C)c1OC |
| 86 | 38 | 26 | 57 | 5 | 3 |  |  | COc1c(C)c(OC(=O)c2c(C)c(C)c(OCc3cccc(COc4c(C)c(C)c(C(=O)Oc5c(C)c(C)c(C(=O)O)c(OC)c5C)c(OC)c4C)c3Br)c(C)c2OC)c(C)c(C)c1C(=O)O |
| 94 | 17 | 4 | 69 | 23 | 21 |  |  | COc1c(C)c(OC(=O)c2c(C)c(C)c(OC(=O)c3c(C)c(C(=O)Oc4c(C)c(C)c(C(=O)Oc5c(C)c(C)c(C(=O)O)c(OC)c5C)c(OC)c4C)c(O)c(C)c3O)c(C)c2OC)c(C)c(C)c1C(=O)O |
| 94 | 30 | 7 | 68 | 16 | 5 |  |  | COc1c(C)c(OC(=O)c2c(C)c(C)c(OC/C=C/COc3c(C)c(C)c(C(=O)Oc4c(C)c(C)c(C(=O)O)c(OC)c4C)c(OC)c3C)c(C)c2OC)c(C)c(C)c1C(=O)O |
|  |  |  |  |  |  | > 250 |  | COc1c(C)c(OC(=O)c2c(C)c(C)c(OC(=O)C3=C(C)[C@@](C)(O)[C@@]4(O)Oc5c(C)c(OC)c(C(=O)Oc6c(C)c(C)c(C(=O)O)c(OC)c6C)c(C)c5C[C@@]4(C)C3=O)c(C)c2OC)c(C)c(C)c1C(=O)O |
